Measured values as given in PMC8463279 (Acta Pharmaceutica Sinica. B, 2021).
≈ marks a conversion by molar mass, not a printed value. Where two headings read alike, the source gives them in different places.

Assays:
[1] = tested on: 3D7 strain of P. falciparum; assay: Parasites growth inhibition assay; type: cell-based; conditions: Plasmodium falciparum
Method in brief: (§1)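 P. falciparum grown in type O human red cells in RPMI 1640 with Albumax I, hypoxanthine, bicarbonate, 15 mmol/L HEPES and gentamycin, under 5% O₂/5% CO₂/90% N₂. Synchronised with alanine/HEPES or 5% sorbitol. Mid-ring parasites (0.5% parasitemia, 2% hematocrit) exposed to serially diluted test compound in triplicate for 72 h at 37 °C.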

Cytotoxicity assay = type: cell-based, Human; conditions: human, HepG2 cells
Method in brief: (§2)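 HepG2 cells in DMEM with 10% FBS and penicillin-streptomycin, seeded at 6,000/well and attached overnight at 37 °C, 5% CO₂. Test compound in DMSO diluted into medium and added; 24 h incubation. CCK-8 added for 2–4 h, then absorbance read at 450 nm. CC50 (reported as EC50) from nonlinear logistic regression. SI is CC50 over 3D7 EC50.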

[2] = Measurement of solubility; type: physicochemical; conditions: thermodynamic from solid
Method in brief: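 Solid added to solvent to supersaturation and shaken 24 h at room temperature, then centrifuged and filtered. Aqueous supernatants were quantified by reversed-phase HPLC against a standard curve prepared in methanol. For organic solvents, the dissolved solid was weighed after removing solvent under reduced pressure.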

[3] = biological target: T1, wildtype yeast bc1 complex (Saccharomyces cerevisiae, UniProt P00163); conditions: at 1 μmol/L; cited from earlier work
[4] = biological target: T2, PF12 bc1 complex (PF11 changes plus Y279S) (Saccharomyces cerevisiae, UniProt P00163, C133V/C134L/F296L/H141Y/I299L/L275F/M295V/R283K/V135P/Y136W/Y279S); conditions: cited from earlier work
P. falciparum strain 803 = assay: Parasites growth inhibition assay, strain 803; type: cell-based; conditions: Plasmodium falciparum
Method in brief: as §1

[5] = tested on: P. falciparum strain Fab9; assay: Parasites growth inhibition assay, strain Fab9; type: cell-based; conditions: Plasmodium falciparum
Method in brief: as §1

P. falciparum strain C2A = assay: Parasites growth inhibition assay, strain C2A; type: cell-based; conditions: Plasmodium falciparum
Method in brief: as §1

P. falciparum strain GB4 = assay: Parasites growth inhibition assay, strain GB4; type: cell-based; conditions: Plasmodium falciparum
Method in brief: as §1

[6] = tested on: P. falciparum strain CP286; assay: Parasites growth inhibition assay, strain CP286; type: cell-based; conditions: Plasmodium falciparum
Method in brief: as §1

[7] = tested on: P. falciparum strain PC26; assay: Parasites growth inhibition assay, strain PC26; type: cell-based; conditions: Plasmodium falciparum
Method in brief: as §1

P. falciparum strain Dd2 = assay: Parasites growth inhibition assay, strain Dd2; type: cell-based; conditions: Plasmodium falciparum
Method in brief: as §1

[8] = tested on: wildtype (WT) D10 parasites; assay: Parasites growth inhibition assay, wildtype D10 strain; type: cell-based; conditions: Plasmodium falciparum
Method in brief: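 Wildtype D10 or yDHOD-transgenic D10 parasites were challenged with test compound with or without 50 nmol/L proguanil. Growth inhibition used SYBR Green I: mid-ring cultures at 0.5% parasitemia and 2% hematocrit, in triplicate, for 72 h at 37 °C under 5% O₂/5% CO₂. Plates were freeze-thawed and lysed with SYBR Green I buffer, and fluorescence read at 485/538 nm. EC50 by nonlinear regression.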

HepG2 cells = assay: Cytotoxicity assay; type: cell-based, Human; conditions: CC50 / EC50 on 3D7
Method in brief: as §2

[9] = tested on: Plasmodium yoelii-infected mouse models; assay: In vivo efficacy study on P. yoelii-infected mice; conditions: once a day for 4 days
Method in brief: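 Female BALB/c mice (25 g, 6–8 weeks), specific pathogen-free, five per group. Infected intraperitoneally with about 1×10⁶ P. yoelii-infected red cells on Day 0, then randomised. Test compound in aqueous 5% DMSO / 18% PEGylated castor oil given intraperitoneally once daily for 4 days from Day 1. Chloroquine and DMSO groups included. Parasitemia by Giemsa-stained smear microscopy; survival followed, with CO₂ euthanasia at distress. Mean ± SD, n = 5.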

PfNDH2 = biological target: T3, PfNDH2 (Plasmodium falciparum, UniProt Q8I302); assay: Enzymatic activity assay of PfNDH2; type: biochemical, P. falciparum
T3 sequence (Q8I302 1-533): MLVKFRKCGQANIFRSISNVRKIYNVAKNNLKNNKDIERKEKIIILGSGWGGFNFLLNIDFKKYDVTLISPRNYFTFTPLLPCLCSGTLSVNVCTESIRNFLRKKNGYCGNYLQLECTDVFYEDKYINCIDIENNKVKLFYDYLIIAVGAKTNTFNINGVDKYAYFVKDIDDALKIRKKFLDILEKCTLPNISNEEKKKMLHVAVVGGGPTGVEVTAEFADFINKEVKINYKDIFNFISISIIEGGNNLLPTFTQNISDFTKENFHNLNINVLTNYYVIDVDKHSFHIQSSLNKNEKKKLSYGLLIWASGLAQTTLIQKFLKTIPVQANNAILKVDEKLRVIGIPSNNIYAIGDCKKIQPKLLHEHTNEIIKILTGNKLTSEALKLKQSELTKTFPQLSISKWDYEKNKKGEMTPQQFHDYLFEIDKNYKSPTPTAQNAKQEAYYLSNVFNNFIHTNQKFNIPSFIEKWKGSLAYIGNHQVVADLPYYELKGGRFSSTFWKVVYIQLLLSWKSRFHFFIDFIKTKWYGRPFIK
Method in brief: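 Reaction started with enzyme; NADH decrease followed continuously at 340 nm (ε 6220 L/(mol·cm)); IC50 by nonlinear regression. Kinetics varied UQ₁ (5–100 µmol/L) or NADH (10–600 µmol/L) at several inhibitor concentrations; Lineweaver–Burk analysis.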

Pfbc1 = biological target: T4, Pfbc1 (Plasmodium falciparum, UniProt Q02768); assay: Decylubiquinol-cytochrome c reductase activity of Pfbc1; type: biochemical, P. falciparum
T4 sequence (Q02768 1-376): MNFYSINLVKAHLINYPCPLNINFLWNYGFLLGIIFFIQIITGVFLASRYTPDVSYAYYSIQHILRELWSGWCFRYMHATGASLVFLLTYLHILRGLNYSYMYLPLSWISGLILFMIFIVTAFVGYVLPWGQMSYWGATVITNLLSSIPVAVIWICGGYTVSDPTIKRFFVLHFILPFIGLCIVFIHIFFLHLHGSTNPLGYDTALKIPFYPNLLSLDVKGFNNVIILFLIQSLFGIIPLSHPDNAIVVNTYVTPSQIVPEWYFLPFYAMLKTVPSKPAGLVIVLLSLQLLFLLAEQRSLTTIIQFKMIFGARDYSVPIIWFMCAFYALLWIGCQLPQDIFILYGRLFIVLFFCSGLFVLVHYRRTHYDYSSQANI

[10] = biological target: T1, wildtype yeast bc1 complex; assay: Decylubiquinol-cytochrome c reductase activity, wildtype yeast bc1; type: biochemical; conditions: at 10 μmol/L, data not shown
Method in brief: (§3)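 Yeast cytochrome b mutants carry P. falciparum-like substitutions and are otherwise isogenic. Mitochondria from mid-log YPGal cultures were made via zymolyase protoplasts, osmotic shock and differential centrifugation; bc1 content came from dithionite-reduced spectra. Assay at room temperature: 20 µmol/L cytochrome c in 10 mmol/L potassium phosphate pH 7, 0.01% lauryl-maltoside, 1 mmol/L KCN. bc1 was 6 nmol/L (wildtype) or 20 nmol/L (mutants), started with 40 µmol/L decylubiquinol.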

[11] = biological target: PFQi4 bc1 complex with P. falciparum-like modifications in the Qi-site (Saccharomyces cerevisiae, UniProt P00163, A191L/F225L/I17L/I195F/I226L/L198I/L40F/M221F/Q22C/S20Y/S34F/V41F/Y16H); assay: Decylubiquinol-cytochrome c reductase activity, yeast bc1 mutant PFQi4; type: biochemical
Method in brief: as §3

[12] = biological target: PF11 bc1 complex with P. falciparum-like modifications in the Qo-site (Saccharomyces cerevisiae, UniProt P00163, C133V/C134L/F296L/H141Y/I299L/L275F/M295V/R283K/V135P/Y136W); assay: Decylubiquinol-cytochrome c reductase activity, yeast bc1 mutant PF11; type: biochemical
Method in brief: as §3

[13] = biological target: T2, PF12 bc1 complex (PF11 changes plus Y279S); assay: Decylubiquinol-cytochrome c reductase activity, yeast bc1 mutant PF12; type: biochemical
[14] = tested on: various P. falciparum strains; assay: Parasites growth inhibition on the panel of various P. falciparum strains; type: cell-based, Plasmodium falciparum; conditions: all strains of Table 2
Method in brief: as §1

[15] = 0.01 mol/L HCl, pH 2, simulated gastric fluid
[16] = dichloromethane, organic solvent or mixture
[17] = methanol, organic solvent or mixture

Row | SMILES | EC50 [1] [nM] | CC50 at 24 h (Cytotoxicity assay) [nM] | solubility at 24 h [2, 15] [mM] | solubility at 24 h [2, 16] [mM] | solubility at 24 h [2, 17] [mM] | solubility at 24 h ([2]; water) [mM] | EC50 (P. falciparum strain 803) [nM] | EC50 [5] [nM] | EC50 (P. falciparum strain C2A) [nM] | EC50 (P. falciparum strain GB4) [nM] | EC50 [6] [nM] | EC50 [7] [nM] | EC50 (P. falciparum strain Dd2) [nM] | EC50 [8] [nM] | SI (selectivity index) (HepG2 cells) | further results
1 | O=C1C(O)=C([C@H]2CC[C@H](c3ccc(Cl)cc3)CC2)C(=O)c2ccccc21 [Atovaquone, atovaquone, reference compound] | 0.45 | > 10000 | 0.0006 (≈ 0.22 µg/mL) | 29 (≈ 10600 µg/mL) | 29 (≈ 10600 µg/mL) | 0.0007 (≈ 0.257 µg/mL) | – | – | – | – | – | – | – | – | – | Inhibition of wildtype yeast bc1 complex [3]: fully inhibited; Increase of mid-point inhibitory concentration PF12 compared to PF11 [4]: > 100 fold
2 | Cc1c(-c2ccc(Cc3ccc(OC(F)(F)F)cc3)c(CN(C)C)c2)[nH]c2cccc(F)c2c1=O [Compound 24] | 2.09 | > 10000 | 0.496 (≈ 240 µg/mL) | 19 (≈ 9210 µg/mL) | 110 (≈ 53300 µg/mL) | 0.04 (≈ 19.4 µg/mL) | 9.3 | 6.01 | 1.44 | 1.02 | 4.56 | 3.17 | 2.05 | 3.23 | >4785 | –
3 | Cc1c(-c2ccc(Cc3ccc(OC(F)(F)F)cc3)c(CN3CCCC3)c2)[nH]c2cccc(F)c2c1=O [Compound 25] | 2.89 | > 10000 | 0.45 (≈ 230 µg/mL) | 30 (≈ 15300 µg/mL) | 37 (≈ 18900 µg/mL) | 0.0163 (≈ 8.32 µg/mL) | 9.81 | 5.33 | 7.01 | 1.41 | 4.81 | 3.3 | 2.18 | 2.32 | >3460 | –
4 | CCCCCN(C)Cc1cc(-c2[nH]c3cccc(F)c3c(=O)c2C)ccc1Cc1ccc(OC(F)(F)F)cc1 [Compound 30] | 0.61 | > 10000 | 0.337 (≈ 182 µg/mL) | 370 (≈ 200000 µg/mL) | 34 (≈ 18400 µg/mL) | 0.0064 (≈ 3.46 µg/mL) | – | – | – | – | – | – | – | – | >16,393 | –
5 | CCCCCCCN(C)Cc1cc(-c2[nH]c3cccc(F)c3c(=O)c2C)ccc1Cc1ccc(OC(F)(F)F)cc1 [Compound 31] | 0.3 | > 10000 | 0.0194 (≈ 11 µg/mL) | 420 (≈ 239000 µg/mL) | 32 (≈ 18200 µg/mL) | 0.002 (≈ 1.14 µg/mL) | – | – | – | – | – | – | – | – | >33,333 | –
6 | CCCN(C)Cc1cc(-c2[nH]c3cccc(F)c3c(=O)c2C)ccc1Cc1ccc(OC(F)(F)F)cc1 [RYL-581] | 0.056 | > 10000 | 0.428 (≈ 219 µg/mL) | 64 (≈ 32800 µg/mL) | 37 (≈ 19000 µg/mL) | 0.0136 (≈ 6.97 µg/mL) | 0.96 | 0.27 | 0.29 | 0.23 | – | 0.31 | 0.44 | 0.7 | >178,571 | Day by which parasites were completely cleared ([9]; 3 mg/kg/d intraperitoneal): ≤ 22 days; Final survival rate ([9]; 3 mg/kg/d intraperitoneal, 5 mice): 80%; Day by which all mice were cured ([9]; 10 mg/kg/d intraperitoneal): ≤ 16 days; Survival rate ([9]; 10 mg/kg/d intraperitoneal, 5 mice): 100%; Potency on PfNDH2 decreased as compared to RYL-552 (PfNDH2): 11 fold; IC50 (PfNDH2; IC50 PfNDH2, 200 μmol/L NADH, 100 μmol/L UQ1): 42.2 nM; Type of inhibition of PfNDH2 (Lineweaver–Burk) (PfNDH2; substrates Q (UQ1) and NADH varied): non-competitive; IC50 (Pfbc1): 0.51 nM; Inhibition of wildtype yeast bc1 complex [10]: only slight inhibition; IC50 [11]: ~10000 nM; Resistance of PFQi4 bc1 complex compared to wild type [11]: increased reactivity; IC50 [12]: ~300 nM; IC50 [13]: ~1000 nM; Increase of mid-point inhibitory concentration PF12 compared to PF11 [13]: three-fold; EC50 values on various strains, in words [14]: sub-nanomolar
